Results on 4 compounds are retold here after ChEMBL document CHEMBL1800058, “Lathyrane diterpenoids from the roots of Euphorbia micractina and their biological activities” (J Nat Prod, 2011).

For one assay, the system named is A549. Put plainly: Cytotoxicity against human A549 cells at 10^-6 M after 96 hrs by MTT assay. It is filed as functional, cell-based.
Another assay relates to BGC-823. Put plainly: Cytotoxicity against human BGC823 cells at 10^-6 M after 96 hrs by MTT assay. It is filed as functional, cell-based.
The next assay concerns Bel-7402. Put plainly: Cytotoxicity against human Bel7402 cells at 10^-6 M after 96 hrs by MTT assay. It is filed as functional, cell-based.
A further assay relates to Aorta. The assay is described as follows: Vasorelaxant activity in Sprague-Dawley rat […] thoracic aorta assessed as inhibition of phenylephrine-induced vasoconstriction at 10^-6 M relative to control. Further details: scale not given: the % may be the effect or the level left. It is filed as functional. A digest of the protocol: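 Read-out was percent relaxation of phenylephrine-precontracted vessels. Verapamil served as the positive control at the same test concentration.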

The next assay has as its system HCT-8. The assay is described as follows: Cytotoxicity against human HCT8 cells at 10^-6 M after 96 hrs by MTT assay. It is filed as functional, cell-based.
The subject of assay [1] is Human immunodeficiency virus 1. The assay is described as follows: Antiviral activity against HIV1 harboring vesicular stomatitis virus glycoprotein infected in human 293T cells assessed as inhibition of viral replication after 48 hrs by luciferase activity based luminometer analysis. Type of assay: functional, organism-based. The conditions noted are these: Human immunodeficiency virus 1, HEK-293T.

Assay [2] concerns the target T1, Tyrosine-protein phosphatase non-receptor type 1 (Homo sapiens) (UniProt P18031).
T1 sequence (whole entry): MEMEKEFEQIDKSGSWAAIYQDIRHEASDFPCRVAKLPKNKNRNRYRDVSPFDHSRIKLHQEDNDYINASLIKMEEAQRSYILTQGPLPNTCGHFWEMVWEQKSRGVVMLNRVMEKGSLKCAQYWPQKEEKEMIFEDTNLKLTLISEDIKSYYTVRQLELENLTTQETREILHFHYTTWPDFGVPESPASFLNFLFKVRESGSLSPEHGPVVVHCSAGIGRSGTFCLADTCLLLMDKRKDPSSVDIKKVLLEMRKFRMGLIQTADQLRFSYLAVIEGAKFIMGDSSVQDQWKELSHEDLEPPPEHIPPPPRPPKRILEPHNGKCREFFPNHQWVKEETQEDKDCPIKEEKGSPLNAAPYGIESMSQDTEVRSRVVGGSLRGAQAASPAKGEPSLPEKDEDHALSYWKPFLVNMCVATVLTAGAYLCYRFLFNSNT
Put plainly: Inhibition of human recombinant GST-tagged PTP1B assessed as conversion of para-nitrophenyl phosphate to para-nitrophenol at 10^-6 M after 10 mins by microplate spectrophotometer analysis.

Another assay concerns KETR3. Put plainly: Cytotoxicity against human Ketr3 cells at 10^-6 M after 96 hrs by MTT assay. Type of assay: functional, cell-based.
Another assay relates to Liver microsomes. Put plainly: Antioxidant activity against Fe2+-cystine-induced lipid peroxidation in rat liver microsomes at 10^-6 M after 15 mins by thiobarbituric acid method. Type of assay: functional. The settings on record: Microsome.
The subject of a further assay is MCF7. Put plainly: Cytotoxicity against human MCF7 cells at 10^-6 M after 96 hrs by MTT assay. Type of assay: functional, cell-based.
In assay [3] the test system is Human immunodeficiency virus 1. The assay is described as follows: Antiviral activity against HIV1 harboring vesicular stomatitis virus glycoprotein infected in human 293T cells assessed as inhibition of viral replication at 10 uM after 48 hrs by luciferase activity based luminometer analysis. It is filed as functional, organism-based.

Activity calls are given as the source filed them. The calls are words filed in the database; no cut-off is given here.

Consider `C/C1=C\[C@H]2[C@@H](O)[C@@H](C)C[C@]2(OC(=O)/C=C/c2ccccc2)C(=O)/C(C)=C/[C@H]2[C@H](CC1)C2(C)C`, for which the outcome with A549, with BGC-823, in the assay with Bel-7402, with HCT-8, with KETR3 and in the assay on Liver microsomes was inactive. In addition, the outcome with MCF7 was inactive. The Activity in the assay on Aorta is less than 30%. Further, the concentration for half-maximal inhibition (IC50) in assay [1] stood at 8.2 µM. Moreover, the inhibition entry in assay [2] was “inactive”.

In the case of `C/C1=C/C[C@H]2[C@H](/C=C(\C)C(=O)[C@@]3(O)C[C@H](C)[C@H](O)[C@@H]3[C@H]1OC(=O)/C=C/c1ccccc1)C2(C)C`, the result (with A549; with BGC-823; in the assay with Bel-7402; in assay [3]; in the assay with HCT-8; in the assay with KETR3) was inactive. Also, the outcome in the assay with Liver microsomes and with MCF7 was inactive. In addition, the Activity with Aorta is less than 30%. In addition, the inhibition result in [2] was “inactive”.

As for `C/C1=C/C[C@H]2[C@@H](/C=C(\C)C(=O)[C@@]3(O)C[C@H](C)[C@H](OC(=O)/C=C/c4ccccc4)[C@H]3[C@H]1O)C2(C)C`, the result (with A549; in the assay on BGC-823; with Bel-7402; in assay [3]; in the assay with HCT-8; in the assay with KETR3) was inactive. Further, the outcome in the assay on Liver microsomes and in the assay on MCF7 was inactive. Besides, the Activity with Aorta is given as less than 30%. Besides, the inhibition entry in assay [2] is “inactive”.

Regarding `C=C1CC[C@H]2[C@H](/C=C(\C)C(=O)[C@@]3(OC(=O)/C=C/c4ccccc4)C[C@H](C)[C@H](O)[C@@H]3[C@H]1O)C2(C)C`, the result (in the assay on A549; in the assay on BGC-823; in the assay on Bel-7402; in assay [3]; in the assay on HCT-8; in the assay with KETR3) was inactive. The outcome in the assay on Liver microsomes and in the assay with MCF7 was inactive. In the assay with Aorta, the Activity was less than 30%. Also, in [2], the inhibition entry was “inactive”.
